Only a selection was taken, and hits are over-represented in it overall.
Fibroblast inh – blocks proliferation of human lung fibroblasts; LL 47 human lung fibroblast viability, ATP luminescence; active compounds read low; viability, % at 10 µM; 85,000 compounds, 1.1% hits;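 active = viability at or below 50% in the single dose screen; inactive = viability above 50%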;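 note: compound exposure lasted 72 h before the ATP readout; 100% = median luminescence of untreated cell-only wells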
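test system = LL 47 human lung fibroblasts | amount = 1,150 fibroblasts seeded per well | medium = 15% FBS in IMEM | times = overnight cell rest, 72 h compound treatment at 37 °C | measured by = CellTiter-Glo luminescence measuring cellular ATP | read-out = viability percentage against median untreated-cell control | benchmarks = cell-only wells, no compound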
bCat KO growth – beta-catenin-lacking colon tumor cell growth suppression | HCT116 beta-catenin knockout viability, CellTiter-Glo, 60 h; active compounds read low | viability, % at 10 µM | 140,000 compounds, 1.5% hits;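 active = viability at or under a set limit, the compound median less 4 SD, cut at about 6% in these data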;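 note: 0% = Hyamine 1622 control at 20 µM and 100% = untreated cell control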
HUVEC prolif 384 – inhibitors of human endothelial cell proliferation; HUVEC proliferation, CellTiter-Glo luminescence, 72 h; active compounds read low; viability, % at 10 µM (by protocol); 86,000 compounds, 1.1% hits;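 active = viability at or below 30%; inactive = viability above 30%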;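 note: 100% = median luminescence of DMSO-only cell control wells on each plate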
H69AR inhibit – growth inhibitors of human H69AR lung tumor cells; H69AR lung tumor viability, ATP luminescence, 72 h; active compounds read low; viability, % at 10 µM; 85,000 compounds, 6% hits; AID 598;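 active = viability at or below 40%; inactive = viability above 40%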;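 note: multidrug resistant small cell line overexpressing MRP-1 efflux transporter; 100% = mean luminescence of untreated control wells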
PTEN del growth – suppresses growth of cells with PTEN deletion | HCT116 PTEN-null viability, CellTiter-Glo, 60 h; active compounds read low | viability, % at 10 µM | 140,000 compounds, 1.2% hits;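 active = viability at or below a set limit, 4 SD under the median of all tested compounds, cut at about 3.7% in these data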;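 note: PTEN knockout HCT116 line with beta catenin targeted HCT116 as companion control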
Starred values were filed as active, the others as inactive; x = no result given; ! = not active in a repeat.

SMILES	Fibroblast inh	bCat KO growth	HUVEC prolif 384	H69AR inhibit	PTEN del growth
Nc1c(C(=O)NCCCc2ccccc2)c2nc3ccccc3nc2n1Cc1cccs1	88	2.9*	53	61	1.9*
Clc1ccc(COC(Cn2ccnc2)c2ccc(Cl)cc2Cl)c(Cl)c1 (centres undefined)	82	35	41	2.3*	40
N#Cc1cc2c(nc1SCC(=O)Nc1cc(Cl)ccc1Cl)C1CCN2CC1	7.1*	1.1*	5.5*	1.8*	0.7*
C[C@H]1O[C@@H](O[C@H]2[C@@H](O)C[C@H](O[C@H]3[C@@H](O)C[C@H](O[C@H]4CC[C@@]5(C)[C@H](CC[C@@H]6[C@@H]5CC[C@]5(C)[C@@H](C7=CC(=O)OC7)CC[C@]65O)C4)O[C@@H]3C)O[C@@H]2C)C[C@H](O)[C@@H]1O	x	4.9*	x	x	6
COc1ccccc1-n1c(-c2ccoc2)nc2ccccc2c1=O	x	90	x	x	82
CCC(C)NS(=O)(=O)c1ccc(OCC(=O)N2CCN(CC)CC2)cc1 (centres undefined)	96	94	92	94	96
O=C(Nc1ccc(Cl)cc1)Nc1nccs1	56	20	53	29*	36
CCCCC1(CCCC)C(=O)NC(=Nc2cccc(C)c2)NC1=O	52	32	59	7.8*	12
Oc1c(Br)cc(Br)cc1Oc1ccc(Br)cc1Br	x	78	x	x	72
CN[C@H]1C[C@H]2O[C@@](C)([C@H]1OC)n1c3ccccc3c3c4c(c5c6ccccc6n2c5c31)C(=O)NC4	x	2.1*	x	x	1.2*
CC(=Nc1ccc2c(c1)CCC2)c1c(O)n(C2CCCCC2)c(=O)[nH]c1=O	37*	54	42	40	95
CCc1nc2ccccc2c(=O)n1-c1ccc2ccccc2c1	91	87	81	31*	95
Cc1cccn2c(=O)c3c(nc12)N1CCC(Cc2ccccc2)CC1C1(C3)C(=O)N(C)C(=O)N(C)C1=O (centres undefined)	103	68	74	29*	70
O=C(CSC1c2ccccc2-c2ccccc21)N/N=C/c1ccccc1O	41*	9	27*	18*	12
CC12CN3CCN(C1)CC(C)(C3)C2=NO	103	85	105	98	89
CCCCc1ccc2[nH]cc(CCN)c2c1	83	18	84	14*	4
COc1cc(/C=C2/C(=O)NC(=O)N(c3ccccc3)C2=O)ccc1O	x	93	x	x	94
COc1cc(/C=C/[N+](=O)[O-])ccc1O	x	4.0*	x	x	3.3*
CCNc1nc(Cl)nc(NC(C)C)n1	x	92	x	x	91
CCOc1ccc(-n2c(O)c(C=Nc3ccc(N(CC)CC)cc3)c(=O)[nH]c2=O)cc1	103	71	90	54	73
CN1CCN(c2nc(N(C)C)oc(=O)c2C#N)CC1	x	99	x	x	96
O=C(O)[C@H]1C[C@@H]1[C@H](NP(=O)(c1ccccc1)c1ccccc1)c1ccccc1	x	103	x	x	98
O=C(CF)NC(Nc1cccc2cccnc12)C(Cl)(Cl)Cl (centres undefined)	x	92	x	x	94
N#CCC(=O)NN1Cc2ccccc2C1=N	x	88	x	x	100
O=C(NC1(C(F)(F)F)Oc2ccccc2O1)N1CCC2(CC1)OCCO2	101	51	81	17*	61
Nc1c2c(nc3sc4c(c13)CCCCC4)CCCC2	x	3.4*	x	x	7
CSc1ncc(Cl)c(C(=O)O)n1	x	88	x	x	83
O=C1CN=C(c2cccs2)c2c(sc3c2CCCC3)N1	95	25	62	21*	26
C[N+](C)(C)Cc1ccccc1	x	99	x	x	106
O=c1c2ccccc2nc(-c2ccoc2)n1-c1ccccc1Cl	98	36	86	34*	34

From PubChem
